Assay results from ChEMBL document CHEMBL1138064, “Discovery of N-[(3R)-1-azabicyclo[2.2.2]oct-3-yl]furo[2,3-c]pyridine-5-carboxamide, an agonist of the alpha7 nicotinic acetylcholine receptor, for the potential treatment of cognitive deficits in schizophrenia: synthesis and structure--activity relationship” (J Med Chem, 2006).

Assays:
[1] = Metabolic stability in Sprague-Dawley rat liver microsomes after 1 hr; assay type: ADME, Microsome; conditions: read-out: Stability
Summary of the method: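 Rat liver microsomes incubated with compound, in vitro metabolism; read-out is percent of parent remaining at 1 h.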

[2] = Activity at alpha7-5HT3 chimera expressed in SHEP1 cells by FLIPR assay; assay type: functional, cell-based; conditions: Homo sapiens, SH-EP1
Summary of the method: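 Cell-based FLIPR functional assay in SH-EP1 cells expressing the α7-5HT3 chimera. Values are the average of at least five experiments for most compounds.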

[3] = target: Neuronal acetylcholine receptor subunit alpha-7 (Rattus norvegicus, UniProt Q05941); assay: Displacement of [3H]MLA from alpha-7 nAChR in Sprague-Dawley rat brain homogenates; assay type: tissue-based
Neuronal acetylcholine receptor subunit alpha-7, sequence (Q05941 whole entry): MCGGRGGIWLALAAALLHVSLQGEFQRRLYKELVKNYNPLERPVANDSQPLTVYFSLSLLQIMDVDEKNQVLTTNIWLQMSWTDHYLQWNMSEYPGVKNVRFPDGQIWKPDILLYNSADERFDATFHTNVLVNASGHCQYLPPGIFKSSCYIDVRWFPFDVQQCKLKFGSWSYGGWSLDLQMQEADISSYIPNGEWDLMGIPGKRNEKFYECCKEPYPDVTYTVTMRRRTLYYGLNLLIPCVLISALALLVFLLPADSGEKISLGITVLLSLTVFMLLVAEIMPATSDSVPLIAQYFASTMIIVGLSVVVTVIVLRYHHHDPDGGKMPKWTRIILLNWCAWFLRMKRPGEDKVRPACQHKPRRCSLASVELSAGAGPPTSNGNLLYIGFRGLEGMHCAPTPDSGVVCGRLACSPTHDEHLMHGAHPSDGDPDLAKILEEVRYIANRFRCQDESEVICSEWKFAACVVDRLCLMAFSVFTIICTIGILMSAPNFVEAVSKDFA
Summary of the method: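 Rat brain homogenate binding assay with [3H]MLA as radioligand. Values are the average of two or more experiments.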

[4] = Oral bioavailability in rat constant infusion model; assay type: ADME, organism-based; conditions: in vivo
Summary of the method: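 Rat clearance and oral bioavailability derived from a constant infusion model.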

[5] = target: T1, hERG (Homo sapiens, UniProt Q12809); assay: Inhibition of hERG expressed in HEK293 cells at 2 uM by patch clamp assay; assay type: toxicity, cell-based; conditions: HEK293 cells that express hERG
T1 sequence (Q12809 whole entry): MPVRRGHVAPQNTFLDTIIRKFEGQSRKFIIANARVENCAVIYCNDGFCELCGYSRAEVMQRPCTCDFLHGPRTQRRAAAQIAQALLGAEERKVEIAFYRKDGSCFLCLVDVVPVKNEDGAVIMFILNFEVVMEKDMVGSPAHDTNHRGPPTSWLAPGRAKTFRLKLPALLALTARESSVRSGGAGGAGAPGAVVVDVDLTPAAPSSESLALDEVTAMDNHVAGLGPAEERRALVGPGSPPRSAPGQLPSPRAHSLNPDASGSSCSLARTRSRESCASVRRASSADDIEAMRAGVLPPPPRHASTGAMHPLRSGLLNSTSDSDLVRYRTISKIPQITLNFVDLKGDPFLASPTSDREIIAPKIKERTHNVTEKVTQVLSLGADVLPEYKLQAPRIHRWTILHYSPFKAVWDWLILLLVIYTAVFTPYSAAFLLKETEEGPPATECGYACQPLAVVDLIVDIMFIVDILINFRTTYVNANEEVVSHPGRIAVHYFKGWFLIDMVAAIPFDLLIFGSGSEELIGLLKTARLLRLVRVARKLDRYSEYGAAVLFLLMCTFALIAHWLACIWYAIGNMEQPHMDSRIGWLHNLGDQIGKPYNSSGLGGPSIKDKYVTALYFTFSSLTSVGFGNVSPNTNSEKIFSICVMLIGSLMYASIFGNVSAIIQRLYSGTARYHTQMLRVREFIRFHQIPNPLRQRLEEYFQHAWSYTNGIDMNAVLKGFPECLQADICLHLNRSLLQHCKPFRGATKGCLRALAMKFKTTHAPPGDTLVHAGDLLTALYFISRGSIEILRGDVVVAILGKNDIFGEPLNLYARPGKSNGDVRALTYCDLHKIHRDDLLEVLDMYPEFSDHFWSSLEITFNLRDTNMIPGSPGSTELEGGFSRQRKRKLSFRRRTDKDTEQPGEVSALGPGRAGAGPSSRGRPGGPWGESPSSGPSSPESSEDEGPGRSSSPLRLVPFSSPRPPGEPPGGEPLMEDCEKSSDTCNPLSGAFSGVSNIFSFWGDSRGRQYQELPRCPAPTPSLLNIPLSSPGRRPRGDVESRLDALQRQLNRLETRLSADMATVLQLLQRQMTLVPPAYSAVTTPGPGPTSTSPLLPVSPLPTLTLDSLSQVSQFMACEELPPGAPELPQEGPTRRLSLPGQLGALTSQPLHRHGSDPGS
Summary of the method: (§1)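 hERG current (IKr) in HEK cells recorded by patch clamp; compound applied at 2 and 20 µM; % block of current reported at each concentration.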

[6] = Half life in human liver microsome; assay type: ADME; conditions: liver microsomes
[7] = target: Serotonin 3 (5-HT3) receptor; assay: Activity at 5HT3 receptor expressed in SHEP1 cells by FLIPR assay; assay type: functional, cell-based, Homo sapiens
Summary of the method: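 Cell-based FLIPR functional assay in SH-EP1 cells expressing 5-HT3.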

[8] = target: Neuronal acetylcholine receptor; alpha4/beta2 (Rattus norvegicus) (UniProt P09483+P12390); assay: Inhibition of [3H]cytisine binding to alpha4beta2 nAChR in rat brain homogenate at 1 uM; assay type: tissue-based
Summary of the method: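 Radioligand displacement in rat brain homogenate with [³H]cytisine as the α4β2 ligand; test compound at 1 µM; value reported as % block of binding.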

[9] = target: T1, hERG; assay: Inhibition of hERG expressed in HEK293 cells at 20 uM by patch clamp assay; assay type: toxicity, cell-based; conditions: HEK293 cells that express hERG; summary of the method: as §1
[10] = target: Neuronal acetylcholine receptor; alpha3/beta4 (Homo sapiens, UniProt P30926+P32297); assay: Inhibition of alpha-3-beta-4 nAChR expressed in SHSY5Y cells by FLIPR assay; assay type: functional, cell-based, SH-SY5Y
Neuronal acetylcholine receptor; alpha3/beta4, sequence (P30926 whole entry): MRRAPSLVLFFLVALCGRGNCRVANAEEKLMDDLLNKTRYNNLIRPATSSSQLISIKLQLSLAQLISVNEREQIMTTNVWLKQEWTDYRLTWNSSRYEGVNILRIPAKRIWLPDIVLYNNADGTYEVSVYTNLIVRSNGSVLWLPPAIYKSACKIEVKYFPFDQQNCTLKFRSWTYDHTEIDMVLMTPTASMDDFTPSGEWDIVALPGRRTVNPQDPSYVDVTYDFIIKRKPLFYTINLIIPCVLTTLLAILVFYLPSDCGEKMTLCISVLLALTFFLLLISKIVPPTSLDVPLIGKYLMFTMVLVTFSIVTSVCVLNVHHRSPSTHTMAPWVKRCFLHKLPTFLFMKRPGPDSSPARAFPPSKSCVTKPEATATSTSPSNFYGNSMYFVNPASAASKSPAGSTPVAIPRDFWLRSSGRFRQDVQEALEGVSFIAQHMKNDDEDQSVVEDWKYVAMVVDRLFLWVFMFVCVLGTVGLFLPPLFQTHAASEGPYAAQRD
Neuronal acetylcholine receptor; alpha3/beta4, sequence (P32297 whole entry): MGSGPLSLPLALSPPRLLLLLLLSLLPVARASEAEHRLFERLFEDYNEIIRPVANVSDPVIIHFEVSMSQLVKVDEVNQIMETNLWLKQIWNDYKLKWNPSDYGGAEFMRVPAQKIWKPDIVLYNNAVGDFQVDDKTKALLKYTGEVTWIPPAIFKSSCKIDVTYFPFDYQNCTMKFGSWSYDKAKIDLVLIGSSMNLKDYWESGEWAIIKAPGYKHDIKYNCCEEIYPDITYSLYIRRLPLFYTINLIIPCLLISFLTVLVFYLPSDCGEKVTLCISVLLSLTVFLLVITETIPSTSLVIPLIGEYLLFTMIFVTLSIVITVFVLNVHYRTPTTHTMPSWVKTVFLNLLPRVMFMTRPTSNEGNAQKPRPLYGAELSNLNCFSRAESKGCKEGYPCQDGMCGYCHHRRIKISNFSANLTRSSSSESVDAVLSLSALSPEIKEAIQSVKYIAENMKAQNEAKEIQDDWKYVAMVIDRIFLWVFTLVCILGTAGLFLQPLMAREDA
Summary of the method: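 FLIPR cell-based functional assay in SH-SY5Y cells, which carry α3β4-containing ganglion-type nAChRs; tested for agonist and antagonist activity; IC50 in µM.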

[11] = target: Acetylcholine receptor; alpha1/beta1/delta/gamma (Homo sapiens, UniProt P02708+P07510+P11230+Q07001); assay: Inhibition of alpha-1-beta-1-gamma-delta nAChR expressed in TE671cells by FLIPR assay; assay type: functional, cell-based, TE-671
Summary of the method: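 Functional FLIPR read-out in TE671 cells expressing native muscle-type α1β1γδ nAChR, cell-based; tested for agonist and antagonist activity; IC50 in µM.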

[12] = target: Serotonin 3 (5-HT3) receptor; assay: Binding affinity to 5HT3 receptor; assay type: protein-complex assay, Homo sapiens
[13] = target: Cytochrome P450 2D6 (Homo sapiens, UniProt P10635); assay: Inhibition of CYP2D6; assay type: ADME
Cytochrome P450 2D6, sequence (P10635 whole entry, the tested form may be a part): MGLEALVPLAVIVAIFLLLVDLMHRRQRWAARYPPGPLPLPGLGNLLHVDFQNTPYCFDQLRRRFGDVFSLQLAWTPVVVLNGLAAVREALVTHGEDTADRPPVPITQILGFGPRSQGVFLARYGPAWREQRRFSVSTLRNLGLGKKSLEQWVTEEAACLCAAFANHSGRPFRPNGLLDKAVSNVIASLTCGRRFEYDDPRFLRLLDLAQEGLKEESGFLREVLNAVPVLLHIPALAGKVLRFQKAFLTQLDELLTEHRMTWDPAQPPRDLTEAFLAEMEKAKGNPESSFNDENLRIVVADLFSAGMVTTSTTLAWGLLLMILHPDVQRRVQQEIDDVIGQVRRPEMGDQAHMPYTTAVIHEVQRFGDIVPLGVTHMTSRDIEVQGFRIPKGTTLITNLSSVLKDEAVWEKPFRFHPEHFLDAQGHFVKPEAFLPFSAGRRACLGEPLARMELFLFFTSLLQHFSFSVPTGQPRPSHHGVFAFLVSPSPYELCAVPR

[14] = Clearance in rat constant infusion model; assay type: ADME, organism-based; conditions: in vivo, iv
Summary of the method: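 Clearance determined in a rat constant infusion model.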

[15] = Half life in Sprague-Dawley rat liver microsome; assay type: ADME; conditions: liver microsomes

Compound `O=C(N[C@H]1CN2CCC1CC2)c1cc2occc2cn1` has a remaining at 1 h [1] of 40%, an EC50 [2] of 374 nM and a Ki [3] of 50 nM.

`O=C(N[C@H]1CN2CCC1CC2)c1ccc2ccoc2n1` gave an EC50 [2] of over 10000 nM.

`O=C(N[C@H]1CN2CCC1CC2)c1ccc2occc2c1` gave a bioavailability [4] of 88%, an inhibition at 2 µM [5] of 2% and a half-life [6] of over 2 h. It also gave a Ki [7] of 580 nM, a remaining at 1 h [1] of 77% and an inhibition [8] of 5%. It also gave an EC50 [2] of 47 nM, an inhibition at 20 µM [9] of 33% and an IC50 [10] of over 100000 nM. It also gave an IC50 [11] of over 100000 nM, a Ki [12] of 663 nM and a Ki [3] of 1.6 nM. For the same compound, the IC50 [13] was 3600 nM, the clearance [14] was 39 mL/min/kg and the half-life [15] was over 2 h.

`O=C(N[C@H]1CN2CCC1CC2)c1ccc2c(c1)CCO2` gave an EC50 [2] of 77 nM and a Ki [3] of 15 nM.

For `O=C(N[C@H]1CN2CCC1CC2)c1ccc2ccoc2c1`, the bioavailability [4] was 76%, the inhibition at 2 µM [5] was 2% and the half-life [6] was over 2 h. For the same compound, the Ki [7] was 962 nM, the remaining at 1 h [1] was 69% and the EC50 [2] was 86 nM. The inhibition at 20 µM [9] was 29%, the IC50 [10] was 81000 nM and the IC50 [11] was over 100000 nM. The Ki [12] was 310 nM, the Ki [3] was 12.5 nM and the IC50 [13] was over 10000 nM. For the same compound, the clearance [14] was 58 mL/min/kg.

In the case of `O=C(N[C@H]1CN2CCC1CC2)c1ccc2ccsc2c1`, the inhibition at 2 µM [5] is reported as 13%, the Ki [7] is reported as 188 nM and the remaining at 1 h [1] is reported as 29%. The EC50 [2] was 48 nM, the inhibition at 20 µM [9] was 65% and the IC50 [10] was 38000 nM. The IC50 [11] was over 100000 nM, the Ki [12] was 174 nM and the Ki [3] was 2.1 nM.

For `O=C(N[C@H]1CN2CCC1CC2)c1ccc2c(c1)CCN2`, the EC50 [2] was 600 nM and the Ki [3] was 83 nM.

With `O=C(N[C@H]1CN2CCC1CC2)c1ccc(Cl)cc1` [PNU-282987] the bioavailability [4] was 74%, the inhibition at 2 µM [5] was 11% and the half-life [6] was over 2 h. It also gave a Ki [7] of 4540 nM, a remaining at 1 h [1] of 96% and an inhibition [8] of 14%. The EC50 [2] was 128 nM, the inhibition at 20 µM [9] was 57% and the IC50 [10] was over 60000 nM. For the same compound, the IC50 [11] was over 60000 nM, the Ki [12] was 1660 nM and the Ki [3] was 24 nM. It also gave an IC50 [13] of over 3000 nM, a clearance [14] of 30 mL/min/kg and a half-life [15] of over 2 h.

`O=C(N[C@H]1CN2CCC1CC2)c1ccc2cc[nH]c2c1` showed a remaining at 1 h [1] of 14% and an EC50 [2] of 100 nM.

`O=C(N[C@H]1CN2CCC1CC2)c1cc2cc[nH]c2cn1` gave a remaining at 1 h [1] of 29% and an EC50 [2] of 1170 nM.

For `O=C(N[C@H]1CN2CCC1CC2)c1ccc2sccc2c1`, the remaining at 1 h [1] was 6%, the EC50 [2] was 55 nM and the Ki [3] was 6.9 nM.

In the case of `O=C(N[C@H]1CN2CCC1CC2)c1cc2ccsc2cn1`, the remaining at 1 h [1] is reported as 7%, the EC50 [2] is reported as 100 nM and the Ki [3] is reported as 6.3 nM.

In the case of `O=C(N[C@H]1CN2CCC1CC2)c1cc2sccc2cn1`, the remaining at 1 h [1] is reported as 7% and the EC50 [2] is reported as 81 nM.

Compound `O=C(N[C@H]1CN2CCC1CC2)c1cnc2occc2c1` has an EC50 [2] of over 10000 nM.

Compound `O=C(N[C@H]1CN2CCC1CC2)c1ccc2[nH]ccc2c1` has an EC50 [2] of 550 nM.
